Experiments:
MS2 coat protein [1] = assay: apparent Kd, MS2 coat protein; higher = weaker binding; RNA-MaP array; theophylline 2 mM where present
Outline: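 The apparent Kd comes from binding curves fitted cluster by cluster, filtered, and summarised as a median. Those curves followed SNAP-549-labelled MS2 coat protein from 0.7 or 1.5 nM, doubling to 3 µM, on Illumina sequencing-chip clusters where stalled E. coli RNA polymerase had transcribed the designs, without and then with constant ligand. The buffer was 100 mM Tris-HCl pH 7.5, 80 mM KCl, 4 mM MgCl2, BSA, DTT, yeast tRNA and Tween-20, and green signal was normalised to red-channel RNA signal and control-cluster median Fmax.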

MS2 coat protein [2] = assay: apparent Kd, MS2 coat protein; higher = weaker binding; RNA-MaP array
Outline: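 Designed RNAs were produced on an Illumina sequencing chip by transcription of sequenced DNA templates. Binding to fluorescently labeled MS2 coat protein (1.5 nM to 3 μM) was measured at room temperature with or without input ligand. The apparent Kd is the median of per-cluster binding-curve fits. Designs were excluded when measured on fewer than 10 clusters.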

[3] = designed as: ON switch for theophylline, no ligand
[4] = ligand present: theophylline, designed as: ON switch for theophylline
[5] = designed as: OFF switch for theophylline, no ligand
[6] = ligand present: theophylline, designed as: OFF switch for theophylline
[7] = designed as: ON switch for flavin mononucleotide, no ligand
[8] = ligand present: flavin mononucleotide, designed as: ON switch for flavin mononucleotide
[9] = designed as: OFF switch for flavin mononucleotide, no ligand
[10] = ligand present: flavin mononucleotide, designed as: OFF switch for flavin mononucleotide

Sequence | apparent Kd (MS2 coat protein [1]; [3]) [nM] | apparent Kd (MS2 coat protein [1]; [4]) [nM] | apparent Kd (MS2 coat protein [1]; [5]) [nM] | apparent Kd (MS2 coat protein [1]; [6]) [nM] | also measured
AUCGUACCUGAUGAUACCAGCAAUUGCUCGUAACAUGAGGAUCACCCAUGUGACCAGUGAUGCCCUUGGCAGCAUGAUCGGUGCA | 53.8 | 12.4 |  |  | 
AUCGUACCUGAUGAUACCAGCAAUUGCUCGUAACAUGAGGAUCACCCAUGUGAUCAGUGAUGCCCUUGGCAGCAUGAUCGGUGCA | 262 | 35.4 |  |  | 
AUCUCAUAGAGUGAUACCAGACUACAUGAGGAUCACCCAUGUUACAUUUAAAUAUCAUUUGUCCCUUGGCAGCACAUGAAGUACA |  |  | 28 | 18 | 
AUGUCGUUGAAUAUAGCGGCUUGGAGUGAUACCAGCAUGAUCCAAUGCCCUUGGCAGCAUAACAUGAGGAUCACCCAUGUUCCAG | 57.6 | 74.6 |  |  | 
CAGCCUGAUUGGUAAAUCCCUCAUCGUGAUACCAGUCGAGUGAUCGACCCUUGGCAGCACAUGAGGAUCACCCAUGUGCGCGUAA |  |  | 26.7 | 29.8 | 
CCAUAUGUAACUGAUACCAGUGUACUGACAUGAGGAUCACCCAUGUUGGGUUUUGUUGUACACCCUUGGCAGCAGAAUCAUAUGG |  |  | 62.4 | 80.4 | 
CUCCGAGGCUAUACUAUCCGCCUCAGUGAUACCAGAAUACCUAUAUUCCCUUGGCAGCAUCACAUGAGGAUCACCCAUGUGCCAU | 12.5 | 15.2 |  |  | 
CUCGAGUUAUGAGAUACCAGACUAUAGUUUACAUGAGGAUCACCCAUGUUAUGGGUGGUGGUCCCUUGGCAGCUCAUAUGUUUAA |  |  | 60.1 | 284 | 
GAGACAUGAGGAUCACCCAUGUUAGAUGAUACCAGUUAGAGAAGGAGCCCUUGGCAGCGUAAAUCUAGAGCCUAUGACGACAUGU | 13.4 | 14.2 |  |  | 
GAGCUGAUGUAGAGAUUUUAUUUCUGAGAUACCAGUACAGAAAUGUACCCUUGGCAGCUCAGCUUUACAUGAGGAUCACCCAUGU |  |  | 17.2 | 22.1 | 
GAGCUGAUGUAGAGCUAAUAUAAGAGAGAUACCAGUACAGAAAUGUACCCUUGGCAGCUCAACUUUACAUGAGGAUCACCCAUGU |  |  | 13.9 | 16.9 | 
GAUGAACUAUAUGAUACCAGACAACAUGAGGAUCACCCAUGUGAUUGUCGUCCUCUGCCUGUCCCUUGGCAGCGUAUAGUUUAUC |  |  | 33.8 | 229 | 
GAUGAUAUUGCAGAUACCAGACACAUGAGGAUCACCCAUGUCGCUGAGAUGCUGGAUCGUGUCCCUUGGCAGCUGCGAUAUCAUC |  |  | 55.1 | 402 | 
GGAAGCAGGACUGAUACCAGUCCAGCGAAUCAUACGACGCAACAUGAGGAUCACCCAUGUGACCCUUGGCAGCAGACUGCUACCG | 31.5 | 13.7 |  |  | 
GGAUAGAUAGGAGAUACCAGAUACAUCAACAUGAGGAUCACCCAUGUGUCUGCACUAAGUGUCCCUUGGCAGCUCGGAGAUCUGA | 32.3 | 20.5 |  |  | 
GGGAAUGAACGUGAUACCAGAGAUCCGGUCUCCGUCAAUAUACAUGAGGAUCACCCAUGUCUCCCUUGGCAGCACCGUCAUCGGG |  |  | 14.8 | 23.4 | 
GGUGAUCCGUAUCACCGGAUCAUCGGUGAUACCAGCAUCGAAAGAUGCCCUUGGCAGCACCAACAUGAGGAUCACCCAUGUAAUA | 120 | 25.9 |  |  | 
GGUGGGACUUGUGAUACCAGCCCAAUUCGAAUCGAAUUGCACAUGAGGAUCACCCAUGUCGGCCCUUGGCAGCAUGAGUAUUUAU | 312 | 16.8 |  |  | 
UGGCCAGAACCUUUUGUGGCCACAUGAGGAUCACCCAUGUGCGAGGAUAUCCCAUCCGGUCCGGCGGAGAAGGCGCGUAUCGGC |  |  |  |  | apparent Kd (MS2 coat protein [2]; [7]): 34.4 nM; apparent Kd (MS2 coat protein [2]; [8]): 30.1 nM
UGUUACAUGAGGAUCACCCAUGUCAGAUGGUCUGGCUAUUACAGAAGGAAUAAAGAACGUCGAGAUUAGGAUAUGUGUAGAUGA |  |  |  |  | apparent Kd (MS2 coat protein [2]; [7]): 40.9 nM; apparent Kd (MS2 coat protein [2]; [8]): 31.8 nM
UUACACAUGAGGAUCACCCAUGUCUGGGAGCGAGGACCGGUACGGCCGCCACUCGAAUUGUCAGGGCUAUGCCGGACGAUGCAUC |  |  |  |  | apparent Kd (MS2 coat protein [2]; designed as: ON switch for tryptophan, no ligand): 17.1 nM; apparent Kd (MS2 coat protein [2]; ligand present: tryptophan, designed as: ON switch for tryptophan): 21.1 nM
UUACUACAUGAGGAUCACCCAUGUGAAAAUUAAACGAAAAGUUAGGAUAUGAAUGGAAAUGCACCUCAGAAGGAACGCGACAAG |  |  |  |  | apparent Kd (MS2 coat protein [2]; [7]): 18.4 nM; apparent Kd (MS2 coat protein [2]; [8]): 16.9 nM
UUAGUGAUACUAGGAUAUAGGUAAGACUCUUAACUAGAAGGAGUAGGGACGAAUACAUGAGGAUCACCCAUGUGAUUCUGGUUG |  |  |  |  | apparent Kd (MS2 coat protein [2]; [9]): 21.6 nM; apparent Kd (MS2 coat protein [2]; [10]): 26.3 nM
UUCAUUUUCUAGGAUAUGUACCAGAAAAUAGUUACAGAAGGAGAGACAUGAGGAUCACCCAUGUUGGCAACAGC |  |  |  |  | apparent Kd (MS2 coat protein [2]; [9]): 10.7 nM; apparent Kd (MS2 coat protein [2]; [10]): 11.6 nM
UUUGCAGUCGAGAAGGCAAACACAUGAGGAUCACCCAUGUAGACGAGGUAUGUUAUUUCGGGAGUUGAGGAUAUCGUGGUAGGU |  |  |  |  | apparent Kd (MS2 coat protein [2]; [7]): 27.8 nM; apparent Kd (MS2 coat protein [2]; [8]): 13.8 nM
